Results collected from several papers.
Lines come from different studies, so protocols differ.
Organism: Escherichia coli
Observed: microbial growth

| SMILES | method | cell line | strain | time | MIC |
| --- | --- | --- | --- | --- | --- |
| Cl.N[C@H]1CCN(c2cc(C(=O)NCC(=O)O)ccc2NC(=O)c2cc(Br)c(Br)[nH]2)C1 | broth dilution |  | ATCC25922 |  | > 32 µg/mL |
| CN[C@@H]1[C@@H](O[C@H]2O[C@H](CO)[C@@H](N)[C@H](O)[C@H]2O)OC2C[C@@H](N)[C@@H](O[C@H]3[C@H](O)[C@@H](O)[C@H](N)C[C@@H]3N)OC2[C@@H]1O (stereo partly drawn) |  |  |  | 24 h | 2.5 to 5 µM |
| Cc1[nH]c(C(=O)Nc2ccc(C(=O)NCC(=O)O)cc2N2CC[C@H](N)C2)c(Cl)c1Cl.Cl | broth dilution |  | ATCC25922 |  | > 32 µg/mL |
| C[C@H]1[C@H](NC(=O)/C(=N\OC(C)(C)C(=O)O)c2csc(N)n2)C(=O)N1S(=O)(=O)O | broth dilution |  |  |  | ≤ 0.06 µg/mL |
| Cc1[nH]c(C(=O)Nc2ccc(C(=O)NCC(=O)O)cc2N2CCNCC2)c(Cl)c1Cl.Cl | broth dilution |  | ATCC25922 |  | > 32 µg/mL |
| CC(O)CSc1nnc(COc2ccc(Cl)cc2Br)n1-c1ccccc1 (stereo not drawn) |  |  |  |  | 20500 µg/mL |
| CN(C)[C@@H]1C(O)=C(C(N)=O)C(=O)[C@@]2(O)C(O)=C3C(=O)c4c(O)cccc4[C@@](C)(O)[C@H]3C[C@@H]12 | broth dilution |  | ATCC25922 |  | 16 µg/mL |
| C[C@@H](O)[C@H]1C(=O)N2C(C(=O)O)=C(S[C@@H]3CN[C@H](C(=O)Nc4cccc(C(=O)O)c4)C3)[C@H](C)[C@H]12 | broth dilution |  |  |  | ≤ 0.125 µg/mL |
| Cc1nn(-c2ccccc2)c2c1C(c1ccc(Cl)cc1)N(C(=O)c1ccncc1)N2 (stereo not drawn) |  |  | MTCC739 | 24 h | > 100 µg/mL |
| O=C(C=Cc1ccc(O)c(O)c1)OCc1ccccc1 | broth dilution |  | ATCC25922 |  | 8 µg/mL |
| CC(C)(C)OC(=O)N[C@H]1CCN(c2cc(C(=O)NCC(=O)O)ccc2NC(=O)c2cc(Br)c(Br)[nH]2)C1 | broth dilution |  | ATCC25922 |  | > 32 µg/mL |
| C[C@@H](O)[C@H]1C(=O)N2C(C(=O)O)=C(S[C@@H]3CN[C@H](C(=O)N(C)C)C3)[C@H](C)[C@H]12 | broth dilution |  | ATCC25922 | 20 h | < 0.5 µg/mL |
| Cc1nn(-c2ccccc2)c2c1C(c1cncs1)N(C(=O)c1ccncc1)N2 (stereo not drawn) |  |  | MTCC739 | 24 h | 64 µg/mL |
| CC(O)CSc1nnc(-c2ccccc2)n1-c1ccccc1 (stereo not drawn) |  |  |  |  | 11000 µg/mL |
| CC(C)(O/N=C(\C(=O)N[C@@H]1C(=O)N2C(C(=O)[O-])=C(C[n+]3ccccc3)CS[C@H]12)c1csc(N)n1)C(=O)O | broth dilution |  |  |  | 0.125 µg/mL |
| Cc1[nH]c(C(=O)Nc2ccc(C(=O)NCc3n[nH]c(=O)o3)cc2N2CCNCC2)c(Cl)c1Cl.Cl | broth dilution |  | ATCC25922 |  | > 32 µg/mL |
| Cc1nn(-c2ccccc2)c2c1C(c1ccco1)N(C(=O)c1ccncc1)N2 (stereo not drawn) |  |  | MTCC739 | 24 h | 64 µg/mL |
| O=C(O)c1cn(C2CC2)c2cc(N3CCNCC3)c(F)cc2c1=O |  | K12 | MG1655 |  | 2 µM |
| Cc1nn(-c2ccccc2)c2c1C(c1ccc(O)cc1)N(C(=O)c1ccncc1)N2 (stereo not drawn) |  |  | MTCC739 | 24 h | 16 µg/mL |
| O=C(C=Cc1ccc(O)c(O)c1)Oc1ccccc1 | broth dilution |  | ATCC25922 |  | 8 µg/mL |
| Cc1[nH]c(C(=O)Nc2ccc(C(=O)NCC(=O)O)cc2N2CC[C@H](NC(=O)OC(C)(C)C)C2)c(Cl)c1Cl | broth dilution |  | ATCC25922 |  | > 32 µg/mL |
| CC1(C)S[C@@H]2[C@H](NC(=O)[C@H](N)c3ccccc3)C(=O)N2[C@H]1C(=O)O |  |  |  | 24 h | 5 to 10 µM |
| Cc1[nH]c(C(=O)Nc2ccc(-c3n[nH]c(=O)o3)cc2N2CCC[C@H](N)C2)c(Cl)c1Cl.Cl | broth dilution |  | ATCC25922 |  | 16 µg/mL |
| CC(C)NCC(COc1cccc2ccccc12)OC(=O)C=Cc1ccc(O)c(O)c1 (stereo not drawn) | broth dilution |  | ATCC25922 |  | 64 µg/mL |
| Cc1[nH]c(C(=O)Nc2ccc(C(=O)NCc3n[nH]c(=O)o3)cc2N2CCN(C(=O)OC(C)(C)C)CC2)c(Cl)c1Cl | broth dilution |  | ATCC25922 |  | > 32 µg/mL |
| O=C(C=Cc1ccc(O)c(O)c1)OCCc1ccccc1 | broth dilution |  | ATCC25922 |  | 32 µg/mL |
| NCC[C@H](O)C(=O)N[C@@H]1C[C@H](N)[C@@H](O[C@H]2O[C@H](CN)[C@@H](O)[C@H](O)[C@H]2O)[C@H](O)[C@H]1O[C@H]1O[C@H](CO)[C@@H](O)[C@H](N)[C@H]1O | broth dilution |  |  |  | ≤ 1 µg/mL |
| O=C(C=Cc1ccc(O)c(O)c1)Oc1cccc2cccnc12 | broth dilution |  | ATCC25922 |  | 4 µg/mL |
| CCC(C)CCCC(=O)N[C@@H](CCN)C(=O)N[C@H](C(=O)N[C@@H](CCN)C(=O)N[C@H]1CCNC(=O)[C@H]([C@@H](C)O)NC(=O)[C@H](CCN)NC(=O)[C@H](CCN)NC(=O)[C@H](CC(C)C)NC(=O)[C@@H](CC(C)C)NC(=O)[C@H](CCN)NC1=O)[C@@H](C)O (stereo partly drawn) | broth dilution |  |  |  | 0.25 µg/mL |
| Cc1ccc(-c2nnc(SCC(C)O)n2-c2ccccc2)cc1 (stereo not drawn) |  |  |  |  | 12500 µg/mL |
